Experiments:
Type in all cases: functional
CCRF-CEM [1] = assay: Concentration that produced 50% inhibition of CCRF-CEM leukemia tumor cell growth was determined; conditions: Homo sapiens, read-out: ID50 (the source's name)
Procedure, shortened: (§1)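 Assay in CCRF-CEM human T-lymphoblastic leukemia cells (mycoplasma-free; suspension in RPMI-1640, 10% fetal bovine serum, 20 mM Hepes). Seeded at 5 × 10⁴ cells/mL with compound at 0.1–100 μM final in 0.5-log steps, triplicate, for 92 h at 37 °C in humidified 5% CO₂. Electronic cell count gave growth as % of control (Me₂SO-matched where relevant). ID₅₀ was taken from the plot.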

L1210 [2] = assay: Concentration that produced 50% inhibition of L1210 leukemia tumor cell growth was determined; conditions: Mus musculus, read-out: ID50 (the source's name)
Procedure, shortened: (§2)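 L1210 murine lymphocytic leukemia cells, mycoplasma-free, grown in suspension in RPMI-1640 with 10% fetal bovine serum and 20 mM Hepes. Inoculum 5 × 10⁴ cells/mL with compound at 0.1–100 μM final (0.5-log steps), in triplicate. Incubated 48 h at 37 °C, humidified 5% CO₂. Growth was measured by Coulter count as % of untreated control, or of a matched Me₂SO control. ID₅₀ was read from the %-control vs concentration plot.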

[3] = Concentration that produced 50% inhibition of WIL2 leukemia tumor cell growth was determined; conditions: Homo sapiens, read-out: ID50 (the source's name)
Procedure, shortened: (§3)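 WIL2 human B-lymphoblastic leukemia cells were kept mycoplasma-free in suspension culture in RPMI-1640 with 10% fetal bovine serum and 20 mM Hepes. Triplicate wells held 5 × 10⁴ cells/mL and compound at 0.1–100 μM final (0.5-log dilutions), for 72 h at 37 °C in 5% CO₂. Coulter cell counts gave growth as % of untreated or Me₂SO-matched controls. ID₅₀ came from the concentration plot.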

CCRF-CEM [4] = assay: Concentration that produced 50% inhibition of CCRF-CEM leukemia tumor cell growth was determined at 100 uM; conditions: Homo sapiens; procedure, shortened: as §1
L1210 [5] = assay: Concentration that produced 50% inhibition of L1210 leukemia tumor cell growth was determined at 100 uM; conditions: Mus musculus; procedure, shortened: as §2
[6] = Concentration that produced 50% inhibition of WIL2 leukemia tumor cell growth was determined at 100 uM; conditions: Homo sapiens; procedure, shortened: as §3

Row | SMILES | IC50 (CCRF-CEM [1]) | IC50 (L1210 [2]) | IC50 [3] | inhibition at 100 µM (CCRF-CEM [4]) | inhibition at 100 µM (L1210 [5]) | inhibition at 100 µM [6]
1 | O=C1N=CN=C2C([C@@H]3O[C@H](CO)[C@@H](O)[C@H]3O)=NNC12 (stereo partly drawn) | 8.4 µM | 31.6 µM | 7.5 µM | – | – | –
2 | Nc1nn2c([C@@H]3O[C@H](CO)[C@@H](O)[C@H]3O)nnc2c(=S)[nH]1 | 67 µM | – | – | – | – | –
3 | Nc1ncnn2c([C@@H]3O[C@H](CO)[C@@H](O)[C@H]3O)nnc12 | 5 µM | 6.3 µM | 7.3 µM | – | – | –
4 | Nc1nn2c([C@@H]3O[C@H](CO)[C@@H](O)[C@H]3O)nnc2c(=O)[nH]1 | – | – | – | 30% | 47% | 35%
5 | O=c1[nH]cnn2c([C@@H]3O[C@H](CO)[C@@H](O)[C@H]3O)nnc12 | – | 7 µM | 15 µM | – | – | –
6 | Nc1ncnc2c([C@@H]3O[C@H](CO)[C@@H](O)[C@H]3O)[nH]nc12 [FORMYCIN] | 6.1 µM | 27.6 µM | 6.2 µM | – | – | –
7 | Nc1nc(N)c2nnc([C@@H]3O[C@H](CO)[C@@H](O)[C@H]3O)n2n1 | 44.7 µM | 16.3 µM | 45.8 µM | – | – | –

— ChEMBL document CHEMBL1123269, “Synthesis and antitumor activity of certain 3-beta-D-ribofuranosyl-1,2,4-triazolo[3,4-f]-1,2,4-triazines related to formycin prepared via ring closure of a 1,2,4-triazine precursor” (1986)
